In brackets after ≈: the same amount, converted by molar mass.
Key:
[1] = Inhibition of wild-type HIV1 3B reverse transcriptase infected in human MT2 cells assessed as protection against viral infection by MTT assay; format: cell-based; settings: Human immunodeficiency virus 1, 3B
In short: (§1)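 Human MT-2 T cells, run in triplicate. For antiviral activity, cells were infected with the HIV-1 IIIB strain, and EC50 was taken as the dose giving 50% protection of infected cells. For cytotoxicity, CC50 was the concentration that inhibited MT-2 cell growth by 50%.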

[2] = Cytotoxicity against human MT2 cells assessed as reduction in cell growth by MTT assay; format: toxicity, cell-based; in short: as §1
[3] = Aqueous solubility of the compound at pH 6.5 by shake-flask method; format: physicochemical

N#Cc1cc2c(Oc3ccc(F)cc3OCCn3ccc(=O)[nH]c3=O)cc(F)cn2c1
EC50 [1]: 0.4 nM

Cc1cc2ccc(C#N)cc2c(C)c1Oc1ccccc1OCCn1ccc(=O)[nH]c1=O
EC50 [1]: 160 nM | CC50 [2]: 5000 nM

N#Cc1ccc2c(Cl)cc(Oc3ccc(F)cc3OCCn3ccc(=O)[nH]c3=O)cc2c1
EC50 [1]: 24 nM | CC50 [2]: > 100000 nM

N#Cc1ccc2c(Cl)cc(Oc3ccccc3OCCn3ccc(=O)[nH]c3=O)cc2c1
EC50 [1]: 14 nM | CC50 [2]: 12000 nM

Cc1c(Oc2ccccc2OCCn2ccc(=O)[nH]c2=O)cc(C(C)C)c2ccc(C#N)cc12
EC50 [1]: 16 nM | CC50 [2]: 9000 nM

Cc1c(Oc2ccc(F)cc2OCCn2ccc(=O)[nH]c2=O)cc(F)c2ccc(C#N)cc12
EC50 [1]: 3 nM | CC50 [2]: > 100000 nM

Cc1c(Oc2ccc(F)cc2OCCn2ccc(=O)[nH]c2=O)cc(Cl)c2ccc(C#N)cc12
EC50 [1]: 3.6 nM | CC50 [2]: 82000 nM

N#Cc1ccc2ccc(Oc3ccc(F)cc3OCCn3ccc(=O)[nH]c3=O)cc2c1
EC50 [1]: 26 nM | CC50 [2]: > 100000 nM

Cc1cc(Oc2ccc(F)cc2OCCn2ccc(=O)[nH]c2=O)c(F)c2cc(C#N)ccc12
EC50 [1]: 58 nM | CC50 [2]: 45000 nM

Cc1c(Oc2ccccc2OCCn2ccc(=O)[nH]c2=O)c(C)c2cc(C#N)ccc2c1C
EC50 [1]: 580 nM | CC50 [2]: > 100000 nM

Cc1c(Oc2ccc(Cl)cc2OCCn2ccc(=O)[nH]c2=O)cc(F)c2ccc(C#N)cc12
EC50 [1]: 18 nM | CC50 [2]: 6000 nM

Cc1c(Oc2ccccc2OCCn2ccc(=O)[nH]c2=O)cc(Cl)c2ccc(C#N)cc12
EC50 [1]: 6.2 nM | solubility thermodynamic [3]: 20.6 µg/mL (≈ 46 µM) | CC50 [2]: > 100000 nM

N#Cc1ccc2c(F)cc(Oc3ccc(F)cc3OCCn3ccc(=O)[nH]c3=O)c(Cl)c2c1
EC50 [1]: 7 nM | CC50 [2]: 28000 nM

Cc1cc(Oc2ccccc2OCCn2ccc(=O)[nH]c2=O)c(Cl)c2cc(C#N)ccc12
EC50 [1]: 5 nM | CC50 [2]: > 100000 nM

N#Cc1ccc2c(F)cc(Oc3ccccc3OCCn3ccc(=O)[nH]c3=O)c(Cl)c2c1
EC50 [1]: 5 nM | CC50 [2]: > 100000 nM

CCc1cc(Oc2ccccc2OCCn2ccc(=O)[nH]c2=O)c(C)c2cc(C#N)ccc12
EC50 [1]: 6 nM | CC50 [2]: 12000 nM

Cc1cc(Oc2ccc(F)cc2OCCn2ccc(=O)[nH]c2=O)c(C)c2cc(C#N)ccc12
EC50 [1]: 1.9 nM | CC50 [2]: > 100000 nM

CCOc1cc(Oc2ccccc2OCCn2ccc(=O)[nH]c2=O)c(C)c2cc(C#N)ccc12
EC50 [1]: 10 nM | CC50 [2]: > 100000 nM

N#Cc1ccc2cc(Oc3ccccc3OCCn3ccc(=O)[nH]c3=O)ccc2c1
EC50 [1]: 1300 nM | CC50 [2]: 9000 nM

Cc1c(Oc2ccccc2OCCn2ccc(=O)[nH]c2=O)cc(F)c2ccc(C#N)cc12
EC50 [1]: 7.8 nM | solubility thermodynamic [3]: 28.2 µg/mL (≈ 65.4 µM) | CC50 [2]: > 100000 nM

COc1cc(Oc2ccccc2OCCn2ccc(=O)[nH]c2=O)c(C)c2cc(C#N)ccc12
EC50 [1]: 17 nM | CC50 [2]: > 100000 nM

Cc1cc(Oc2ccccc2OCCn2ccc(=O)[nH]c2=O)c(C)c2cc(C#N)ccc12
EC50 [1]: 3.5 nM | CC50 [2]: > 100000 nM

Cc1cc(Oc2ccccc2OCCn2ccc(=O)[nH]c2=O)cc2cc(C#N)ccc12
EC50 [1]: 4.9 nM | CC50 [2]: 6000 nM

COCc1cc(Oc2ccccc2OCCn2ccc(=O)[nH]c2=O)c(C)c2cc(C#N)ccc12
EC50 [1]: 15 nM | CC50 [2]: 16000 nM

CCCc1cc(Oc2ccccc2OCCn2ccc(=O)[nH]c2=O)c(C)c2cc(C#N)ccc12
EC50 [1]: 21 nM | CC50 [2]: 15000 nM

N#Cc1ccc2ccc(Oc3ccccc3OCCn3ccc(=O)[nH]c3=O)cc2c1
EC50 [1]: 22 nM | CC50 [2]: 15000 nM

Cc1c(Oc2ccccc2OCCn2ccc(=O)[nH]c2=O)cc(CC2CC2)c2ccc(C#N)cc12
EC50 [1]: 18 nM | CC50 [2]: 13000 nM

From ChEMBL document CHEMBL3867485, “Design, Conformation, and Crystallography of 2-Naphthyl Phenyl Ethers as Potent Anti-HIV Agents” (ACS Med Chem Lett, 2016)
